Measured values published in ChEMBL document CHEMBL3044983, “Antifungal activity and biotransformation of diisophorone by Botrytis cinerea” (J Agric Food Chem, 2005).
Calls of active or inactive are those of the source. No cut-off for these calls is given here.

How the values were obtained:
Botrytis cinerea [1] = test: Antifungal activity against Botryotinia fuckeliana UCA992 assessed as inhibition of radial mycelial growth up to 200 ppm for 5 days by poisoned food technique; assay type: functional
In short: (§1)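 Radial growth on glucose-malt-peptone-agar (pH 6.5-7.0). Test compound was added in ethanol to final 50-200 mg/L, and ethanol was equal in control and treated plates. A 1.5 cm mycelial disk from an actively growing culture was placed at the plate centre, and radial growth was followed over 8 days. Percent inhibition was taken from colony diameters relative to the negative control, as the mean of triplicates.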

Botrytis cinerea [2] = test: Antifungal activity against Botryotinia fuckeliana UCA992 assessed as inhibition of radial mycelial growth up to 100 ppm for 5 days by poisoned food technique; assay type: functional, organism-based; in short: as §1
Botrytis cinerea [3] = test: Antifungal activity against Botryotinia fuckeliana UCA992 assessed as inhibition of radial mycelial growth for 5 days by poisoned food technique; assay type: functional, organism-based
Botrytis cinerea [4] = test: Antifungal activity against Botryotinia fuckeliana UCA992 assessed as inhibition of radial mycelial growth up to 50 ppm for 5 days by poisoned food technique; assay type: functional
Botrytis cinerea [5] = test: Antifungal activity against Botryotinia fuckeliana UCA992 assessed as inhibition of radial mycelial growth up to 150 ppm for 5 days by poisoned food technique; assay type: functional; in short: as §1
Botrytis cinerea [6] = test: Antifungal activity against Botryotinia fuckeliana 2100 assessed as inhibition of radial mycelial growth at 50 ppm for 5 days by poisoned food technique; assay type: functional; conditions: Botrytis cinerea, 2100, 120 h; in short: as §1
Botrytis cinerea [7] = test: Antifungal activity against Botryotinia fuckeliana 2100 assessed as inhibition of radial mycelial growth for 5 days by poisoned food technique; assay type: functional, organism-based

Row | SMILES | inhibition (Botrytis cinerea [1]) | inhibition (Botrytis cinerea [2]) | IC50 (Botrytis cinerea [3]) [ppm] | inhibition (INH) (Botrytis cinerea [1]) [%] | inhibition (INH) (Botrytis cinerea [4]) [%] | inhibition (INH) (Botrytis cinerea [5]) [%] | inhibition at 50 ppm (Botrytis cinerea [6]) [%] | IC50 (Botrytis cinerea [7]) [ppm]
1 | CC1(C)C[C@@]2(C)CC3=C(C(=O)CC(C)(C)[C@@H]3O)[C@@](O)(C1)C2 | inactive | inactive | – | – | – | – | – | –
2 | CC1(C)C[C@@]2(C)CC3=C(C(=O)CC(C)(C)[C@H]3O)[C@@](O)(C1)C2 | inactive | inactive | – | – | – | – | – | –
3 | CC1(C)C[C@@]2(O)C[C@@](C)(C1)[C@H](O)C1=C2C(=O)C[C@@](C)(CO)C1 | inactive | inactive | – | – | – | – | – | –
4 | CC1(C)CC(=O)C2=C(C1)C[C@]1(C)CC(C)(C)C[C@@]2(O)C1 [DIISOPHORONE] | – | inactive | 89 | 92 | 6 | 76 | 69 | 70
5 | CC1(C)CC(=O)C2=C(C1)[C@@H](O)[C@]1(C)CC(C)(C)C[C@@]2(O)C1 | inactive | inactive | – | – | – | – | – | –
